Source: ChEMBL document CHEMBL4627381, “Licochalcone A Selectively Resensitizes ABCG2-Overexpressing Multidrug-Resistant Cancer Cells to Chemotherapeutic Drugs” (J Nat Prod, 2020)

Legend:
[1] = tested on: S1-M1-80; test: Potentiation of topotecan-induced apoptosis in human S1-M1-80 cells harboring ABCG2 (unknown origin) assessed as viable cells at 10 uM incubated for 48 hrs by annexin V/propidium iodide staining based flow cytometry (reference value: 90.6%); format: functional; conditions: S1-M1-80, 48 h, read-out: Activity
[2] = target: T1, Broad substrate specificity ATP-binding cassette transporter ABCG2 (Homo sapiens, UniProt Q9UNQ0); test: Reversal of ABCG2 (unknown origin)-mediated multidrug resistance in human H460-MX20 cells assessed as fold change in topotecan IC50 at 2 uM after 72 hrs by MTT assay relative to topotecan IC50; format: cell-based
T1 sequence (Q9UNQ0 whole entry): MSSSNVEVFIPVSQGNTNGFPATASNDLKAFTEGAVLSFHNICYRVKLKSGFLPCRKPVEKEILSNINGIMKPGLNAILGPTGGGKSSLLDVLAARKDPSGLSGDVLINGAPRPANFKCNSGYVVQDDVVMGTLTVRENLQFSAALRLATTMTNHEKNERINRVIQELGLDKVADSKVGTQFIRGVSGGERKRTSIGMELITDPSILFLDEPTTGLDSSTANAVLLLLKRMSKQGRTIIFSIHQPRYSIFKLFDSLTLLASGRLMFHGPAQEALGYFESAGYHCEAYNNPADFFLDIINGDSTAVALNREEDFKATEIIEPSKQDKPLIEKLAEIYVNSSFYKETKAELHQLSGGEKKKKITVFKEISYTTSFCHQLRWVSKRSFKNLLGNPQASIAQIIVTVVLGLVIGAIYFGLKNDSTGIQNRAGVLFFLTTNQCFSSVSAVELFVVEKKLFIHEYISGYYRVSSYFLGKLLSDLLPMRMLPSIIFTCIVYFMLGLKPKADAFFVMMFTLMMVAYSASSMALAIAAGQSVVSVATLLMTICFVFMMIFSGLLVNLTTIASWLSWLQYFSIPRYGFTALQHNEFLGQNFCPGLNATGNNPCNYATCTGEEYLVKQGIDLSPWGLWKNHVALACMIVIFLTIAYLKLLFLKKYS
Summary of the method: (§1)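 Cells held drug-free 7 days, seeded at 5000 per well for 24 h, then exposed 72 h to mitoxantrone or topotecan dilutions with DMSO (≤0.5%), LCA 0.5–3.0 μM, or Ko143 1.0 μM. Viability was read by MTT. IC50 came from fitted dose-response curves of three independent experiments. Fold-reversal = IC50 without modulator divided by IC50 with modulator.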

[3] = target: T1, Broad substrate specificity ATP-binding cassette transporter ABCG2; test: Reversal of ABCG2 (unknown origin)-mediated multidrug resistance in human H460-MX20 cells assessed as fold change in mitoxantrone IC50 at 2 uM after 72 hrs by MTT assay relative to mitoxantrone IC50; format: cell-based; summary of the method: as §1
[4] = target: T1, Broad substrate specificity ATP-binding cassette transporter ABCG2; test: Reversal of human ABCG2-mediated multidrug resistance in HEK293/R482 cells assessed as fold-change in topotecan IC50 at 3 uM after 72 hrs by CCK8 relative to topotecan IC50; format: cell-based
Summary of the method: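 Cells were seeded at 5000/well for 24 h, then given colchicine, etoposide, mitoxantrone or topotecan ± non-toxic modulator (0.5–3.0 μM) for 72 h, with DMSO up to 0.5%. IC50 came from fitted curves (mean ± SD, three experiments). Fold-reversal = IC50 without modulator ÷ IC50 with modulator.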

[5] = tested on: HEK293; test: Effect on Colchicine-induced cytotoxicity against HEK293 cells assessed as fold change in colchicine IC50 at 0.5 uM after 72 hrs by CCK8 assay relative to colchicine IC50; format: cell-based; conditions: human, hek293, 72 h
Summary of the method: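 Reversal assay in parental pcDNA-HEK293 and transfected HEK293 lines (ABCB1 for colchicine, ABCC1 for etoposide, ABCG2 for mitoxantrone/topotecan). Substrate drug series was given with or without nontoxic modulator (0.5, 1.0, 2.0 or 3.0 μM) for 72 h, with a CCK-8 read-out. Fold-reversal is substrate IC50 without modulator divided by IC50 with modulator. Three independent experiments.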

fold change (FC) [2]: 8.9
fold change (FC) [4]: 4.7
SMILES: C=CC(C)(C)c1cc(/C=C/C(=O)c2ccc(O)cc2)c(OC)cc1O [LICOAGROCHACONE A]
viability at 10 µM [1]: 67.8%
fold change (FC) [3]: 15.5
fold change (FC) [5]: 1
